The results in this text go back to article PMC8550878 (Journal of medicinal chemistry, 2021).

Data set [1] deals with Mcl-1 in A549 cell lysates. The experiment in a line: Covalent adduct in spiked A549 cell lysates by immunoblotting. It counts as binding, human. The following applies: A549 cell lysates spiked with 100 μM compound for 1 h at 37 °C, western blot. The method in brief: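 A549 cells grown in Ham's F-12 with GlutaMAX, 10% FBS, PenStrep and 0.5 μg/mL puromycin. Harvested cells were lysed for 20 min on ice in Tris pH 7.4 buffer with Triton X-100, deoxycholate, SDS, IGEPAL, EDTA, protease and phosphatase inhibitors. Cleared, protein-quantified supernatant was incubated with DMSO or 100 μM test compound for 1 h at 37 °C. Then SDS-PAGE, PVDF transfer, milk block, anti-Mcl-1 and β-tubulin overnight at 4 °C, HRP secondary, ECL.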

In another data set the test system is Mcl-1 in A549 cells. The data set is described as follows: Mcl-1 protein levels in A549 cells by immunoblotting. The following applies: 50 or 100 μM compound, 2 h, western blot relative to β-tubulin. The format is cell-based, human. The method in brief:
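A549 cells grown in Ham's F-12 with GlutaMAX, 10% FBS, 1% PenStrep and 0.5 μg/mL puromycin. Cells were exposed to DMSO or test compound (50 or 100 μM) for 2 h, with or without 30 min pre-treatment with 1 μM carfilzomib. Lysates were run on SDS-PAGE, transferred to PVDF, blocked in 5% milk/TBS-T, probed overnight at 4 °C for Mcl-1 and β-tubulin, then HRP secondary and ECL detection.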

The target of the next data set is T1, hBfl-1 (Homo sapiens, UniProt Q16548).
T1 sequence (Q16548 1-149): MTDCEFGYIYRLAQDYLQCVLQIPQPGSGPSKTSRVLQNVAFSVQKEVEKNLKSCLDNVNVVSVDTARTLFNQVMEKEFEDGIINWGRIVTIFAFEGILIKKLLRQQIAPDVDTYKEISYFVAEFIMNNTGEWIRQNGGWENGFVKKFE
The experiment in a line: DELFIA displacement assay, hBfl-1. It counts as binding.

The next data set in a line: Solubility. The format is physicochemical. The following applies: qualitative, relative to peptides 10 and 11.
The next data set has as its system hMcl-1 construct. The data set is described as follows: In vitro denaturation thermal shift. The format is binding, human. The following applies: hMcl-1 construct used for biochemical and crystallization studies (Figure S4).
The target of data set [2] is T2, hMcl-1 (Homo sapiens, UniProt Q07820). The experiment in a line: Mass spectrometry of covalent adduct. As to conditions: protein alone 18,763 Da (Figure S1). It counts as binding.
T2 sequence (Q07820 172-323): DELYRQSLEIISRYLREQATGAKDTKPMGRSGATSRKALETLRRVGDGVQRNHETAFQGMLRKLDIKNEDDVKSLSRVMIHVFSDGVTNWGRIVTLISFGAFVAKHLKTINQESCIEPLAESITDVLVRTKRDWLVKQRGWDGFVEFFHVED
For data set [3], the target named is T2, hMcl-1. The experiment in a line: DELFIA displacement assay, hMcl-1. It counts as binding.
Data set [4] deals with T3, hMcl-1 (residues 172–323) with N-terminal His tag (human, UniProt Q07820 172-323). The data set is described as follows: DELFIA displacement assay.
T3 sequence (Q07820 172-323): as above
For data set [5], the target named is T4, hBfl-1 (residues 1–149) with N-terminal His tag (human, UniProt Q16548 1-149).
T4 sequence (looked up): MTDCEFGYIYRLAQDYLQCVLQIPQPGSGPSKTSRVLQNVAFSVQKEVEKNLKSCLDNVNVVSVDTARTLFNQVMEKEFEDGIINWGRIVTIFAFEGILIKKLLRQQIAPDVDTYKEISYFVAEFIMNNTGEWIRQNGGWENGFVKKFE
The experiment in a line: DELFIA displacement assay.

Data set [6] has as its target T3, hMcl-1 (residues 172–323) with …. The data set is described as follows: DELFIA displacement assay. The source holds these as a separate data set.

Non-standard residues stand in square brackets, D forms with d. Residues, ends and D or L forms follow the SMILES beside them. No end group written: not given here. *: point of attachment. Benzoyl(2-OMe,5-SO2F) = COc1ccc(S(=O)(=O)F)cc1C(=O)*; Biotin = O=C1N[C@H]2[C@H](CS[C@H]2CCCCC(=O)*)N1; X1 = Cc1ccc(S(=O)(=O)F)cc1C(=O)*; hSer = N[C@@H](CCO)C(=O)O; Nle = CCCC[C@H](N)C(=O)O; Abu = CC[C@H](N)C(=O)O; Dap = NC[C@H](N)C(=O)O; Ahx = NCCCCCC(=O)O

Regarding `CC[C@H](C)[C@H](NC(=O)[C@H](CCCNC(=N)N)NC(=O)[C@H](CCCNC(=N)N)NC(=O)[C@H](CC(C)C)NC(=O)[C@H](CCC(N)=O)NC(=O)[C@H](CCC(=O)O)NC(=O)[C@H](C)NC(=O)[C@@H](NC(=O)[C@H](CNC(=O)c1cc(S(=O)(=O)F)ccc1OC)NC(C)=O)[C@@H](C)CC)C(=O)NCC(=O)N[C@@H](CC(=O)O)C(=O)N[C@@H](CCCNC(=N)N)C(=O)N[C@@H](Cc1ccccc1)C(N)=O` [Compound 16] (Ac-[Dap](Benzoyl(2-OMe,5-SO2F))IAEQLRRIGDRF-NH2), the “covalent adduct with Mcl-1 by band shift in cell lysates” value in data set [1] is “Covalent adduct was detected”. Also, the Mcl-1 protein levels result in the data set with Mcl-1 in A549 cells was “decrease in Mcl-1 protein levels”.
On hBfl-1, Ac-AIAEQLRRIGDRF-NH2 [Compound 12] returned a half-maximal inhibitory concentration (IC50) of over 10000 nM. The solubility entry in the data set “Solubility” is reported as “increased solubility”.
Regarding `CC[C@H](C)[C@H](NC(=O)[C@H](CCCNC(=N)N)NC(=O)[C@H](CCCNC(=N)N)NC(=O)[C@H](CC(C)C)NC(=O)[C@H](CCC(N)=O)NC(=O)[C@H](CCC(=O)O)NC(=O)[C@H](C)NC(=O)[C@@H](NC(=O)[C@H](CNC(=O)c1cc(S(=O)(=O)F)ccc1C)NC(C)=O)[C@@H](C)CC)C(=O)NCC(=O)N[C@@H](CC(=O)O)C(=O)N[C@@H](CCCNC(=N)N)C(=O)N[C@@H](Cc1ccccc1)C(N)=O` [Compound 15] (Ac-[Dap](X1)IAEQLRRIGDRF-NH2), the denaturation thermal shift with hMcl-1 construct stood at 23 °C. In addition, at hMcl-1 [2], the “MW of hMcl-1 after incubation with compound” value is 20,544 Da.
On to AIAQLLRRIGDAF-NH2 [Compound 8], for which, on hMcl-1 [3], the IC50 was about 1800 nM.
On the same count and under the same terms, as for AIAQVLRRIGDAF-NH2 [Compound 7], the figure is about 1800 nM.

B1: peptide 5 (peptide)
chain: H-AIAQALRRIGDA[Nle]-NH2
SMILES: CCCC[C@H](NC(=O)[C@H](C)NC(=O)[C@H](CC(=O)O)NC(=O)CNC(=O)[C@@H](NC(=O)[C@H](CCCNC(=N)N)NC(=O)[C@H](CCCNC(=N)N)NC(=O)[C@H](CC(C)C)NC(=O)[C@H](C)NC(=O)[C@H](CCC(N)=O)NC(=O)[C@H](C)NC(=O)[C@@H](NC(=O)[C@H](C)N)[C@@H](C)CC)[C@@H](C)CC)C(N)=O
In data set [4], B1 yielded an IC50 of about 1600 nM.
Take H-AIAQALRRIGDAY-NH2 [peptide 2]: the IC50 in data set [4] is over 3600 nM.
As to Ac-AIAEQLRRIGDRF-NH2 [peptide 12], in data set [4], the concentration for half-maximal inhibition (IC50) is 570 nM.
The molecule H-AIAQALRRIGDAR-NH2 [peptide 3] had an IC50 in [4] of over 10000 nM.
Still for that read-out and setting: as for H-AIAQALRRIGDAL-NH2 [peptide 4], the figure is 1200 nM.
H-AIAEQLRRIGDAF-NH2 [peptide 11] showed a 50% inhibitory concentration (IC50) in [4] of 313 nM.
Same read-out and setting: as for Ac-AIAEALRRIGDAF-NH2 [peptide 10], the figure is 261 nM.

B2: peptide 9 (peptide)
chain: H-AIAQ[hSer]LRRIGDAF-NH2
SMILES: CC[C@H](C)[C@H](NC(=O)[C@H](C)N)C(=O)N[C@@H](C)C(=O)N[C@@H](CCC(N)=O)C(=O)N[C@@H](CCO)C(=O)N[C@@H](CC(C)C)C(=O)N[C@@H](CCCNC(=N)N)C(=O)N[C@@H](CCCNC(=N)N)C(=O)N[C@H](C(=O)NCC(=O)N[C@@H](CC(=O)O)C(=O)N[C@@H](C)C(=O)N[C@@H](Cc1ccccc1)C(N)=O)[C@@H](C)CC
The molecule B2 showed an IC50 in [4] of about 3000 nM.

B3: biotinylated-BH3 peptide (biotin-AHA-EDIIRNIARHLAQVGDSMDR-NH2) (peptide)
peptide: {Biotin-Ahx}-EDIIRNIARHLAQVGDSMDR-NH2
SMILES: CC[C@H](C)[C@H](NC(=O)[C@H](CC(N)=O)NC(=O)[C@H](CCCNC(=N)N)NC(=O)[C@@H](NC(=O)[C@@H](NC(=O)[C@H](CC(=O)O)NC(=O)[C@H](CCC(=O)O)NC(=O)CCCCCNC(=O)CCCC[C@@H]1SC[C@@H]2NC(=O)N[C@@H]21)[C@@H](C)CC)[C@@H](C)CC)C(=O)N[C@@H](C)C(=O)N[C@@H](CCCNC(=N)N)C(=O)N[C@@H](Cc1c[nH]cn1)C(=O)N[C@@H](CC(C)C)C(=O)N[C@@H](C)C(=O)N[C@@H](CCC(N)=O)C(=O)N[C@H](C(=O)NCC(=O)N[C@@H](CC(=O)O)C(=O)N[C@@H](CO)C(=O)N[C@@H](CCSC)C(=O)N[C@@H](CC(=O)O)C(=O)N[C@@H](CCCNC(=N)N)C(N)=O)C(C)C
Consider B3, for which the binding result in data set [5] and in data set [6] was “binds” throughout.

B4: peptide 6 (peptide)
chain: H-AIAQ[Abu]LRRIGDAF-NH2
SMILES: CC[C@H](NC(=O)[C@H](CCC(N)=O)NC(=O)[C@H](C)NC(=O)[C@@H](NC(=O)[C@H](C)N)[C@@H](C)CC)C(=O)N[C@@H](CC(C)C)C(=O)N[C@@H](CCCNC(=N)N)C(=O)N[C@@H](CCCNC(=N)N)C(=O)N[C@H](C(=O)NCC(=O)N[C@@H](CC(=O)O)C(=O)N[C@@H](C)C(=O)N[C@@H](Cc1ccccc1)C(N)=O)[C@@H](C)CC
In data set [4], B4 yielded an IC50 of about 1300 nM.
